Legend:
SF-539 = assay: Growth inhibition of human SF539 cells after 48 hrs by SRB assay; assay type: functional; conditions: SF-539, 48 h
NCI-H522 = assay: Growth inhibition of human NCI-H522 cells after 48 hrs by SRB assay; assay type: functional; conditions: NCI-H522, 48 h
HCT-15 = assay: Growth inhibition of human HCT15 cells after 48 hrs by SRB assay; assay type: functional; conditions: HCT-15, 48 h
[1] = Growth inhibition of human HBC4 cells after 48 hrs by SRB assay; assay type: functional; conditions: HBC4, 48 h
[2] = Growth inhibition of human MKN1 cells after 48 hrs by SRB assay; assay type: functional; conditions: MKN-1, 48 h
OVCAR-8 = assay: Growth inhibition of human OVCAR8 cells after 48 hrs by SRB assay; assay type: functional; conditions: OVCAR-8, 48 h
[3] = Growth inhibition of human BSY1 cells after 48 hrs by SRB assay; assay type: functional; conditions: BSY-1, 48 h
[4] = Reversal of multidrug resistance in human 2780AD cells assessed as [3H]vincristine accumulation at 0.1 ug/mL after 2 hrs relative to control; assay type: functional, A2780 ADR
How it was run: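 Multidrug-resistant human ovarian cancer 2780AD cells were exposed to taxoids at 0.1, 1 or 10 µg/mL. Radiolabelled vincristine accumulated in the cells was measured as dpm/well, using means of triplicate determinations. Results are expressed as % of vincristine accumulated relative to the control experiment. They were also scored on a seven-level index according to the range of relative accumulation.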

HCT-116 = assay: Growth inhibition of human HCT116 cells after 48 hrs by SRB assay; assay type: functional; conditions: HCT-116, 48 h
NCI-H226 = assay: Growth inhibition of human NCI-H226 cells after 48 hrs by SRB assay; assay type: functional; conditions: NCI-H226, 48 h
DU-145 = assay: Growth inhibition of human DU145 cells after 48 hrs by SRB assay; assay type: functional; conditions: DU-145, 48 h
PC-3 = assay: Growth inhibition of human PC3 cells after 48 hrs by SRB assay; assay type: functional; conditions: PC-3, 48 h
OVCAR-4 = assay: Growth inhibition of human OVCAR4 cells after 48 hrs by SRB assay; assay type: functional; conditions: OVCAR-4, 48 h
SK-OV-3 = assay: Growth inhibition of human SKOV3 cells after 48 hrs by SRB assay; assay type: functional; conditions: SK-OV-3, 48 h
U-251 = assay: Growth inhibition of human U251 cells after 48 hrs by SRB assay; assay type: functional; conditions: U-251, 48 h
HT-29 = assay: Growth inhibition of human HT-29 cells after 48 hrs by SRB assay; assay type: functional; conditions: HT-29, 48 h
MKN-28 = assay: Growth inhibition of human MKN28 cells after 48 hrs by SRB assay; assay type: functional; conditions: MKN-28, 48 h
OVCAR-5 = assay: Growth inhibition of human OVCAR5 cells after 48 hrs by SRB assay; assay type: functional; conditions: OVCAR-5, 48 h
[5] = Growth inhibition of human RXF631L cells after 48 hrs by SRB assay; assay type: functional; conditions: RXF 631, 48 h
KM12 = assay: Growth inhibition of human KM12 cells after 48 hrs by SRB assay; assay type: functional; conditions: KM12, 48 h
A549 = assay: Growth inhibition of human A549 cells after 48 hrs by SRB assay; assay type: functional; conditions: A549, 48 h
[6] = read-out: LC50 (the source's name)
[7] = read-out: pLC50 (the source's name) (converted)

`C=C1[C@@H](OC(C)=O)CC[C@@]2(C)C[C@H](OC(C)=O)C3=C(C)C[C@H](OC(=O)C(C)CC)[C@@H]([C@@H](OC(C)=O)[C@H]12)C3(C)C` (stereo partly specified) showed a GI50 (SF-539; read-out: GI50) of 45 µM, a CC50 (SF-539; [6]) greater than 100 µM and a TGI (SF-539; read-out: TGI) greater than 100 µM. For the same compound, the GI50 (SF-539; read-out: pGI50 (converted)) was 44.7 µM, the CC50 (SF-539; [7]) was 100 µM and the TGI (SF-539; read-out: pTGI (converted)) was 100 µM. It also gave a GI50 (NCI-H522; read-out: GI50) of 15 µM, a CC50 (NCI-H522; [6]) greater than 100 µM and a TGI (NCI-H522; read-out: TGI) of 49 µM. The GI50 (NCI-H522; read-out: pGI50 (converted)) was 24 µM, the CC50 (NCI-H522; [7]) was 100 µM and the TGI (NCI-H522; read-out: pTGI (converted)) was 49 µM. For the same compound, the GI50 (HCT-15; read-out: GI50) was 32 µM, the CC50 (HCT-15; [6]) was greater than 100 µM and the TGI (HCT-15; read-out: TGI) was greater than 100 µM. It also gave a GI50 (HCT-15; read-out: pGI50 (converted)) of 32.4 µM, a CC50 (HCT-15; read-out: pLC50 (converted)) greater than 100 µM and a TGI (HCT-15; read-out: pTGI (converted)) of 100 µM. For the same compound, the GI50 ([1]; read-out: GI50) was 72 µM, the CC50 [1, 6] was greater than 100 µM and the TGI ([1]; read-out: TGI) was greater than 100 µM. It also gave a GI50 ([1]; read-out: pGI50 (converted)) of 72.4 µM, a CC50 [1, 7] of 100 µM and a TGI ([1]; read-out: pTGI (converted)) of 100 µM. The GI50 ([2]; read-out: GI50) was 49 µM, the CC50 [2, 6] was greater than 100 µM and the TGI ([2]; read-out: TGI) was greater than 100 µM. For the same compound, the GI50 ([2]; read-out: pGI50 (converted)) was 49 µM, the TGI ([2]; read-out: pTGI (converted)) was 100 µM and the GI50 (OVCAR-8; read-out: GI50) was 37 µM. For the same compound, the CC50 (OVCAR-8; [6]) was greater than 100 µM, the TGI (OVCAR-8; read-out: TGI) was greater than 100 µM and the GI50 (OVCAR-8; read-out: pGI50 (converted)) was 37.2 µM. For the same compound, the TGI (OVCAR-8; read-out: pTGI (converted)) was 100 µM, the GI50 ([3]; read-out: GI50) was 30 µM and the CC50 [3, 6] was greater than 100 µM. The TGI ([3]; read-out: TGI) was greater than 100 µM, the GI50 ([3]; read-out: pGI50 (converted)) was 30.2 µM and the TGI ([3]; read-out: pTGI (converted)) was 100 µM. For the same compound, the Activity [4] was 111%, the GI50 (HCT-116; read-out: GI50) was 30 µM and the CC50 (HCT-116; [6]) was greater than 100 µM. The TGI (HCT-116; read-out: TGI) was greater than 100 µM, the GI50 (HCT-116; read-out: pGI50 (converted)) was 30.2 µM and the CC50 (HCT-116; [7]) was 100 µM. It also gave a TGI (HCT-116; read-out: pTGI (converted)) of 100 µM, a GI50 (NCI-H226; read-out: GI50) of 32 µM and a CC50 (NCI-H226; [6]) greater than 100 µM. For the same compound, the TGI (NCI-H226; read-out: TGI) was greater than 100 µM, the GI50 (NCI-H226; read-out: pGI50 (converted)) was 32.4 µM and the CC50 (NCI-H226; [7]) was 100 µM. It also gave a TGI (NCI-H226; read-out: pTGI (converted)) of 100 µM, a GI50 (DU-145; read-out: GI50) of 33 µM and a CC50 (DU-145; [6]) greater than 100 µM. The TGI (DU-145; read-out: TGI) was greater than 100 µM, the GI50 (DU-145; read-out: pGI50 (converted)) was 32.4 µM and the CC50 (DU-145; [7]) was 100 µM. It also gave a TGI (DU-145; read-out: pTGI (converted)) of 100 µM, a GI50 (PC-3; read-out: GI50) of 20 µM and a CC50 (PC-3; [6]) greater than 100 µM. It also gave a TGI (PC-3; read-out: TGI) greater than 100 µM, a GI50 (PC-3; read-out: pGI50 (converted)) of 20 µM and a TGI (PC-3; read-out: pTGI (converted)) of 100 µM. The GI50 (OVCAR-4; read-out: GI50) was 21 µM, the CC50 (OVCAR-4; [6]) was greater than 100 µM and the TGI (OVCAR-4; read-out: TGI) was greater than 100 µM. The GI50 (OVCAR-4; read-out: pGI50 (converted)) was 21.4 µM, the CC50 (OVCAR-4; [7]) was 100 µM and the TGI (OVCAR-4; read-out: pTGI (converted)) was 100 µM. The GI50 (SK-OV-3; read-out: GI50) was 68 µM, the CC50 (SK-OV-3; [6]) was greater than 100 µM and the TGI (SK-OV-3; read-out: TGI) was greater than 100 µM. The GI50 (SK-OV-3; read-out: pGI50 (converted)) was 69.2 µM, the CC50 (SK-OV-3; [7]) was 100 µM and the TGI (SK-OV-3; read-out: pTGI (converted)) was 100 µM. For the same compound, the GI50 (U-251; read-out: GI50) was 36 µM, the CC50 (U-251; [6]) was greater than 100 µM and the TGI (U-251; read-out: TGI) was greater than 100 µM. The GI50 (U-251; read-out: pGI50 (converted)) was 36.3 µM, the CC50 (U-251; [7]) was 100 µM and the TGI (U-251; read-out: pTGI (converted)) was 100 µM. It also gave a GI50 (HT-29; read-out: GI50) of 28 µM, a CC50 (HT-29; [6]) greater than 100 µM and a TGI (HT-29; read-out: TGI) greater than 100 µM. It also gave a GI50 (HT-29; read-out: pGI50 (converted)) of 27.5 µM, a CC50 (HT-29; read-out: pLC50 (converted)) greater than 100 µM and a TGI (HT-29; read-out: pTGI (converted)) of 100 µM. The GI50 (MKN-28; read-out: GI50) was 31 µM, the CC50 (MKN-28; [6]) was greater than 100 µM and the TGI (MKN-28; read-out: TGI) was greater than 100 µM. For the same compound, the GI50 (MKN-28; read-out: pGI50 (converted)) was 30.9 µM, the CC50 (MKN-28; read-out: pLC50 (converted)) was greater than 100 µM and the TGI (MKN-28; read-out: pTGI (converted)) was 100 µM. For the same compound, the GI50 (OVCAR-5; read-out: GI50) was 48 µM, the CC50 (OVCAR-5; [6]) was greater than 100 µM and the TGI (OVCAR-5; read-out: TGI) was greater than 100 µM. It also gave a GI50 (OVCAR-5; read-out: pGI50 (converted)) of 47.9 µM, a TGI (OVCAR-5; read-out: pTGI (converted)) of 100 µM and a GI50 ([5]; read-out: GI50) of 25 µM. It also gave a CC50 [5, 6] greater than 100 µM, a TGI ([5]; read-out: TGI) greater than 100 µM and a GI50 ([5]; read-out: pGI50 (converted)) of 24.5 µM. For the same compound, the CC50 [5, 7] was 100 µM, the TGI ([5]; read-out: pTGI (converted)) was 100 µM and the GI50 (KM12; read-out: GI50) was 42 µM. For the same compound, the CC50 (KM12; [6]) was greater than 100 µM, the TGI (KM12; read-out: TGI) was greater than 100 µM and the GI50 (KM12; read-out: pGI50 (converted)) was 41.7 µM. The CC50 (KM12; read-out: pLC50 (converted)) was greater than 100 µM, the TGI (KM12; read-out: pTGI (converted)) was 100 µM and the GI50 (A549; read-out: GI50) was 30 µM. For the same compound, the CC50 (A549; [6]) was greater than 100 µM, the TGI (A549; read-out: TGI) was greater than 100 µM and the GI50 (A549; read-out: pGI50 (converted)) was 30.2 µM. It also gave a CC50 (A549; [7]) of 100 µM and a TGI (A549; read-out: pTGI (converted)) of 100 µM.

— ChEMBL document CHEMBL1146459, “Production of biologically active taxoids by a callus culture of Taxus cuspidata” (2004)
